Laboratory results taken from ChEMBL document CHEMBL3877293, “Synthesis and Antineoplastic Evaluation of Novel Unsymmetrical 1,3,4-Oxadiazoles” (J Med Chem, 2016).
Calls of active or inactive are those of the source. The calls are words filed in the database; no cut-off is given here.

Key:
[1] = Cell cycle arrest in human NB-1 cells assessed as G2/M phase accumulation at 1 uM after 24 hrs by propidium iodide staining based flow cytometry (reference value: 21.2%); conditions: nb1, 24 h
MCF7 [2] = assay: Increase in p53 expression in human MCF7 cells at 1 uM after 24 hrs by immunoblot method relative to control; type: functional
Summary of the method: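 After 24 h treatment at 1 μM, cells lysed in Tris pH 8/NaCl/glycerol/NP-40/EDTA buffer with protease inhibitors. Equal lysate amounts run on 10% SDS gels, blotted to nitrocellulose, probed for p53 with GAPDH as loading control, detected by enhanced chemiluminescence. Bands quantified by densitometry against GAPDH and compared with untreated cells; three independent experiments.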

MCF7 [3] = assay: Antiproliferative activity against human MCF7 cells at 0.5 uM after 72 hrs in presence of MRP1 inhibitor reversan by XTT assay relative to control; type: functional, cell-based
Summary of the method: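 Mcf7 cells treated after 24 h for 72 h at 37 °C, 5% CO2 with test compound at 0.5 μM alone or combined with harmine (1, 3, 5 μM) or reversan (5, 15, 25 μM). XTT was added for 4 h at 37 °C, absorbance read at 490 nm, and viability compared with control.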

A549 [4] = assay: Induction of apoptosis in human A549 cells assessed as early apoptotic cells at 5 uM after 72 hrs by Annexin-V FITC/propidium iodide staining based flow cytometry (reference value: 1.3%); type: functional
MCF7 [5] = assay: Selectivity ratio of IC50 for human MCF7 cells to IC50 for human T98G cells; type: functional
Summary of the method: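 XTT viability: 1500–2000 cells/well plated by doubling time; compounds added after 24 h, then 72 h further culture without medium change. XTT reagent 4 h at 37 °C, absorbance read at 490 nm. IC50 is the concentration halving absorbance versus untreated cells; triplicate experiments. Ratio is MCF7 IC50 divided by IC50 in the named line.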

[6] = Cell cycle arrest in human NB1 hTERT cells assessed as G2/M phase accumulation at 1 uM after 24 hrs by propidium iodide staining based flow cytometry (reference value: 35.7%); type: functional
[7] = Cell cycle arrest in human SH-SY5Y cells assessed as G1 phase accumulation at 1 uM after 24 hrs by propidium iodide staining based flow cytometry (reference value: 59.6 +/- 1.94%); type: functional
[8] = Cell cycle arrest in human NB-1 cells assessed as G1 phase accumulation at 1 uM after 72 hrs by propidium iodide staining based flow cytometry (reference value: 81.7%); conditions: nb1, 72 h
[9] = Induction of apoptosis in human NB1 hTERT cells assessed as early apoptotic cells at 5 uM after 72 hrs by Annexin-V FITC/propidium iodide staining based flow cytometry (reference value: 0.6%); type: functional
[10] = Cell cycle arrest in human Kelly cells assessed as G2/M phase accumulation at 1 uM after 24 hrs by propidium iodide staining based flow cytometry (reference value: 18 +/- 1.28%); type: functional
[11] = Cell cycle arrest in human HeLa cells assessed as G2/M phase accumulation at 1 uM after 8 hrs by propidium iodide staining based flow cytometry (reference value: 18.1%); type: functional
[12] = Cell cycle arrest in human NCI-H1299 cells assessed as G2/M phase accumulation at 1 uM after 48 hrs by propidium iodide staining based flow cytometry (reference value: 11.8%); type: functional
[13] = Cell cycle arrest in human NCI-H1299 cells assessed as G1 phase accumulation at 1 uM after 48 hrs by propidium iodide staining based flow cytometry (reference value: 81%); type: functional
HeLa = assay: Cytotoxicity against human HeLa cells assessed as inhibition of colony formation after 2 weeks by crystal violet staining based assay; type: functional, cell-based
Summary of the method: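 HeLa seeded at 100-200 cells/well in six-well plates and treated with 0.3 or 0.03 μM compound (DMSO control). Medium with compound changed every 3 days for about two weeks, until control colonies were visible. Colonies fixed and stained with 6.0% glutaraldehyde/0.5% crystal violet for 30 min, then counted against control. Done in triplicate.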

SH-SY5Y = assay: Disruption of beta-tubulin network in human SH-SY5Y cells assessed as pyknotic nuclei at 1 uM after 24 hrs by DAPI staining based immunofluorescence microscopic analysis; type: cell-based
Summary of the method: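 Cells seeded on glass coverslips (1 x 10^5/well), treated 24 h, fixed in 4% paraformaldehyde 15 min, permeabilized with 0.5% Triton X-100, blocked in 5% BSA/PBS, stained overnight at 4 °C with anti-β-tubulin (1:200) then fluorescent secondary antibody; nuclei counterstained with DAPI; microtubule organization and nuclear morphology examined by fluorescence microscopy.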

[14] = Cell cycle arrest in human NB1 hTERT cells assessed as G2/M phase accumulation at 1 uM after 48 hrs by propidium iodide staining based flow cytometry (reference value: 27.2%); type: functional
[15] = Cell cycle arrest in human NB-1 cells assessed as S phase accumulation at 1 uM after 72 hrs by propidium iodide staining based flow cytometry (reference value: 2.5%); conditions: nb1, 72 h
[16] = Cell cycle arrest in human NB1 hTERT cells assessed as sub G1 phase accumulation at 1 uM after 48 hrs by propidium iodide staining based flow cytometry relative to control; type: functional
[17] = Cell cycle arrest in human MCF7 cells assessed as S phase accumulation at 1 uM after 144 hrs by propidium iodide staining based flow cytometry (reference value: 17.8%); type: functional
[18] = Cell cycle arrest in human SK-N-AS cells assessed as G1 phase accumulation at 1 uM after 24 hrs by propidium iodide staining based flow cytometry (reference value: 51.5 +/- 1.39%); type: functional
[19] = Cell cycle arrest in human LAN1 cells assessed as G2/M phase accumulation at 1 uM after 24 hrs by propidium iodide staining based flow cytometry (reference value: 26.2 +/- 1.92%); type: functional
[20] = Cell cycle arrest in human NB-1 cells assessed as S phase accumulation at 1 uM after 24 hrs by propidium iodide staining based flow cytometry (reference value: 3.8%); conditions: nb1, 24 h
[21] = Antiproliferative activity against human MRC5 cells after 72 hrs by XTT assay; type: cell-based; conditions: MRC5, 72 h
Summary of the method: (§1)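 Cells plated at 1500–2000 per well by doubling time, treated after 24 h with a concentration series in six triplicate wells, and incubated 72 h without a medium change. XTT reagent was then added for 4 h at 37 °C and absorbance read at 490 nm. IC50 is the concentration halving absorbance versus untreated cells. Experiments run in triplicate.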

A549 [22] = assay: Induction of apoptosis in human A549 cells assessed as late apoptotic cells at 5 uM after 72 hrs by Annexin-V FITC/propidium iodide staining based flow cytometry (reference value: 5.2%); type: functional
[23] = Cell cycle arrest in human NB1 hTERT cells assessed as G2/M phase accumulation at 1 uM after 72 hrs by propidium iodide staining based flow cytometry (reference value: 23.9%); type: functional
[24] = Cell cycle arrest in human NB-1 cells assessed as G2/M phase accumulation at 1 uM after 72 hrs by propidium iodide staining based flow cytometry (reference value: 15.8%); conditions: nb1, 72 h
[25] = Antiproliferative activity against human A549 cells after 72 hrs by XTT assay; type: functional, cell-based; conditions: A549, 72 h; summary of the method: as §1
[26] = Induction of apoptosis in human NB1 hTERT cells assessed as live cells at 5 uM after 72 hrs by Annexin-V FITC/propidium iodide staining based flow cytometry (reference value: 93.2%); type: functional

For `Cc1[nH]c2c(c1-c1nnc(-c3ccccc3)o1)Cc1ccccc1-2`, which Activity [1] is on record?
The Activity was 23.8%.

And the “fold change (FC)” value (MCF7 [2])?
The value was 2 - 3.

And the Activity (MCF7 [3])?
Its Activity is “Active”.

And the Activity (A549 [4])?
Its Activity is 11%.

What about the “Ratio IC50” value (MCF7 [5]) of the same compound?
The value was 28 - 34.

What about the Activity [6] of the same compound?
Its Activity is 28.9%.

What about the Activity [7] of the same compound?
Its Activity is 24.8%.

What about the Activity [8] of the same compound?
Its Activity is 77.6%.

And the Activity [9]?
Its Activity is 3.8%.

And the Activity [10]?
The Activity was 42.9%.

What about the Activity [11] of the same compound?
Its Activity is 45.3%.

And the Activity [12]?
Its Activity is 42.9%.

What about the Activity [13] of the same compound?
Its Activity is 34.3%.

What about the inhibition (HeLa) of the same compound?
Its inhibition is “Dose-dependent effect”.

What about the Activity (SH-SY5Y) of the same compound?
Its Activity is “Active”.

And the Activity [14]?
Its Activity is 23.1%.

What about the Activity [15] of the same compound?
The Activity was 4.3%.

What about the Activity [16] of the same compound?
The Activity was 24.9%.

What about the Activity [17] of the same compound?
Its Activity is 5.6%.

And the Activity [18]?
Its Activity is 10.8%.

What about the Activity [19] of the same compound?
The Activity was 82.6%.

What about the Activity [20] of the same compound?
Its Activity is 3.2%.

What about the IC50 [21] of the same compound?
Its IC50 is 190 nM.

What about the Activity (A549 [22]) of the same compound?
The Activity was 41.7%.

And the Activity [23]?
Its Activity is 20.8%.

And the Activity [24]?
Its Activity is 18.1%.

And the IC50 [25]?
The IC50 was 240 nM.

What about the Activity [26] of the same compound?
Its Activity is 81%.
